Assay results: ChEMBL document CHEMBL1122886, “Nucleoside conjugates. 6. Synthesis and comparison of antitumor activity of 1-beta-D-arabinofuranosylcytosine conjugates of corticosteroids and selected lipophilic alcohols” (1985)

How the values were obtained:
Mus musculus [1] = organism: Mus musculus; assay: Percent increase in life span in mice bearing lymphoid leukemia, treatment schedule is 1-5 qd.; assay type: functional
Method in brief: (§1)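 C3D2F1/J mice (C3H/HEJ female × DBA/2J male), groups of six, av wt 25 g, inoculated ip with 1 × 10^6 L1210 cells. Daily ip treatment (qd 1-5 or qd 1-9) started 24 h after inoculation, over a wide dose range. Mice observed daily until death or 45 days. ILS = (T/C − 1) × 100. Active range is doses giving ILS ≥25%; optimum dose gives the greatest ILS.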

L1210 [2] = assay: Percent hydrolysis by phosphodiesterase I at 24-h incubation after 30-minutes incubation.; assay type: functional, Mus musculus
L1210 [3] = assay: In vitro cytotoxicity with cleavage by phosphodiesterase-I concentration for 50% loss of viability was determined at 72 hours.; assay type: functional; conditions: Mus musculus, L1210, 72 h; read-out: ED50 (the source's name)
Mus musculus [4] = organism: Mus musculus; assay: Number of animals survived after 30-days in mice bearing lymphoid leukemia, treatment schedule is 1-5 qd.; assay type: functional; method in brief: as §1
Mus musculus [5] = organism: Mus musculus; assay: Dose producing greatest increase in life span of mice bearing lymphoid leukemia, treatment schedule is 1-5 qd.; assay type: functional; method in brief: as §1
Mus musculus [6] = assay: Dose producing greatest increase in life span >/=25% in mice bearing lymphoid leukemia, treatment schedule is 1-5 qd; 40-60 [mg(umol)/kg] /day; assay type: functional; method in brief: as §1
Mus musculus [7] = organism: Mus musculus; assay: Weight change observed on day 8 in mice bearing lymphoid leukemia, treatment schedule is 1-5 qd.; assay type: functional
Method in brief: (§2)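 C3D2F1/J mice (C3H/HEJ female × DBA/2J male), groups of six, average weight 25 g, were inoculated ip with 1 × 10^6 L1210 cells. Ip treatment began 24 h after inoculation, daily on days 1-5 or 1-9, over a wide dose range. Mice were observed daily until death or 45 days. Body-weight change was recorded, and ILS was calculated as (T/C − 1) × 100.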

Mus musculus [8] = assay: Dose producing greatest increase in life span >/=25% in mice bearing lymphoid leukemia, treatment schedule is 1-5 qd; 20-60 [mg(umol)/kg] /day; assay type: functional; method in brief: as §1
Mus musculus [9] = organism: Mus musculus; assay: Number of animals survived after 30-days in mice bearing lymphoid leukemia, treatment schedule is 1-9 qd.; assay type: functional; method in brief: as §1
Mus musculus [10] = organism: Mus musculus; assay: Percent increase in life span in mice bearing lymphoid leukemia, treatment schedule is 1-9 qd.; assay type: functional; method in brief: as §1
Mus musculus [11] = assay: Dose producing greatest increase in life span >/=25% in mice bearing lymphoid leukemia, treatment schedule is 1-9 qd; 5-20 [mg(umol)/kg] /day; assay type: functional; method in brief: as §1
Mus musculus [12] = assay: In vivo antitumor activity against intraperitoneally inoculated L1210 Lymphoid leukemic mice (Dose producing greatest increase in life span, treatment schedule is 1- 9 qd); assay type: functional; method in brief: as §1
Mus musculus [13] = assay: Dose producing greatest increase in life span >/=25% in mice bearing lymphoid leukemia, treatment schedule is 1-5 qd; 5-80 [mg(umol)/kg] /day; assay type: functional; method in brief: as §1
Mus musculus [14] = assay: In vivo antitumor activity against intraperitoneally inoculated L1210 lymphoid leukemic mice (Weight change observed on day 8.Treatment schedule is 1-9 qd); assay type: functional; method in brief: as §2
Mus musculus [15] = assay: In Vivo Antitumor activity against intraperitoneally inoculated L1210 Lymphoid leukemic mice. Number of animals survived after 30-days. Treatment schedule is 1-9 qd.; assay type: functional; method in brief: as §1
Mus musculus [16] = assay: In Vivo Antitumor activity against intraperitoneally inoculated L1210 Lymphoid leukemic mice. Percent increase in life span. Treatment schedule is 1-9 qd.; assay type: functional; method in brief: as §1
Mus musculus [17] = assay: Dose producing greatest increase in life span >/=25% in mice bearing lymphoid leukemia, treatment schedule is 1-9 qd; 40-80 [mg(umol)/kg] /day; assay type: functional; method in brief: as §1
Mus musculus [18] = assay: Dose producing greatest increase in life span >/=25% in mice bearing lymphoid leukemia, treatment schedule is 1-5 qd; 20-80 [mg(umol)/kg] /day; assay type: functional; method in brief: as §1

Row | Structure (SMILES) | ILS (Mus musculus [1]) [%] | Hydrolysis (L1210 [2]) [%] | EC50 (L1210 [3]) [nM] | 30 day survivors (Mus musculus [4]) | Optimal dose (Mus musculus [5]) [mg/kg/day] | Weight change (Mus musculus [7]) [g mouse-1 on day 8] | also measured
1 | CC12CC(O)C3C4C=CC(=O)C=C4CCC3C1CC[C@]2(O)C(=O)COP(=O)(O)OP(=O)(O)OC[C@H]1OC(n2ccc(N)nc2=O)[C@@H](O)[C@@H]1O (stereo partly drawn) | 116 |  |  |  |  |  | 
2 | Nc1ccn(C2O[C@H](COP(=O)(O)OCC34CC5CC(CC(C5)C3)C4)[C@@H](O)[C@@H]2O)c(=O)n1 (stereo partly drawn) |  | 9 | 1250 |  |  |  | 
3 | Nc1ccn(C2O[C@H](COP(=O)(O)OCCCl)[C@@H](O)[C@@H]2O)c(=O)n1 (stereo partly drawn) |  | 2 | 3130 |  |  |  | 
4 | CC12CCC(=O)C=C1CCC1C2C(=O)CC2(C)C1CC[C@]2(O)C(=O)COP(=O)(O)OP(=O)(O)OC[C@H]1OC(n2ccc(N)nc2=O)[C@@H](O)[C@@H]1O (stereo partly drawn) | 36 | 100 | 80 | 0 | 40 | -0.78 | Active dose range (Mus musculus [6]): 40 mg/kg/day
5 | CC12CCC(=O)C=C1CCC1C2C(O)CC2(C)C1CC[C@]2(O)C(=O)COP(=O)(O)OP(=O)(O)OC[C@H]1OC(n2ccc(N)nc2=O)[C@@H](O)[C@@H]1O (stereo partly drawn) | 86 |  |  |  |  |  | 
6 | CC12CCC(=O)C=C1CCC1C2CCC2(C)C1CC[C@@H]2C(=O)COP(=O)(O)OP(=O)(O)OC[C@H]1OC(n2ccc(N)nc2=O)[C@@H](O)[C@@H]1O (stereo partly drawn) | 22 | 100 | 160 | 0 | 20 | -3.73 | 
7 | C[C@]12C[C@H](O)[C@H]3[C@@H](CCC4=CC(=O)CC[C@@]43C)[C@@H]1CC[C@@H]2C(=O)COP(=O)(O)O.Nc1ccn([C@@H]2O[C@H](COP(=O)(O)O)[C@@H](O)[C@@H]2O)c(=O)n1 |  |  | 80 |  |  |  | 
8 | CCCCCCCCCCCCCCCCOP(=O)(O)OP(=O)(O)OC[C@H]1OC(n2ccc(N)nc2=O)[C@@H](O)[C@@H]1O (stereo partly drawn) | 38 | 80 | 4300 | 0 | 40 | 2.92 | Active dose range (Mus musculus [8]): 20 mg/kg/day
9 | Nc1ccn(C2O[C@H](COP(=O)(O)OCC3CCCCC3)[C@@H](O)[C@@H]2O)c(=O)n1 (stereo partly drawn) | -5 | 0 | 7000 | 0 | 40 | -0.67 | 
10 | CC12CCC(=O)C=C1CCC1C2CCC2(C)C1CC[C@]2(O)C(=O)COP(=O)(O)OP(=O)(O)OC[C@H]1OC(n2ccc(N)nc2=O)[C@@H](O)[C@@H]1O (stereo partly drawn) | 33 | 100 | 20 | 0 | 60 | -2.15 | Active dose range (Mus musculus [8]): 20 mg/kg/day
11 | Nc1ccn([C@@H]2O[C@H](COP(=O)(O)OCCC34CC5CC(CC(C5)C3)C4)[C@@H](O)[C@@H]2O)c(=O)n1 | 18 | 25 | 310 | 0 | 40 | 0.87 | 
12 | Nc1ccn([C@@H]2O[C@H](COP(=O)(O)O)[C@@H](O)[C@H]2O)c(=O)n1 |  |  | 50 |  |  |  | 
13 | CCCCCCCCCCCCCCCCOP(=O)(O)OC[C@H]1O[C@@H](n2ccc(N)nc2=O)[C@@H](O)[C@@H]1O | -22 | 0 | 16500 |  | 20 | -4.75 | No. of survivors (Mus musculus [4]): 0
14 | Nc1ccn(C2O[C@H](COP(=O)(O)OP(=O)(O)OCC3CCCCC3)[C@@H](O)[C@@H]2O)c(=O)n1 (stereo partly drawn) |  | 80 | 5600 |  |  |  | 
15 | Nc1ccn([C@@H]2O[C@H](CO)[C@@H](O)[C@@H]2O)c(=O)n1 [CYTARABINE] | 63 |  | 190 | 1 | 9.2 | -2.66 | 30 day survivors (Mus musculus [9]): 1; ILS (Mus musculus [10]): 138%; Active dose range (Mus musculus [11]): 5 mg/kg/day; Optimal dose (Mus musculus [12]): 9.2 mg/kg/day; Active dose range (Mus musculus [13]): 5 mg/kg/day; Weight change (Mus musculus [14]): -4.56 g mouse-1 on day 8
16 | CC12CCC(=O)C=C1CCC1C2C(O)CC2(C)C1CC[C@@H]2C(=O)COP(=O)(O)OP(=O)(O)OC[C@H]1OC(n2ccc(N)nc2=O)[C@@H](O)[C@@H]1O (stereo partly drawn) | 95 | 100 | 90 | 0 | 60 | -0.45 | 30 day survivors (Mus musculus [15]): 2; ILS (Mus musculus [16]): 152%; Active dose range (Mus musculus [17]): 40 mg/kg/day; Optimal dose (Mus musculus [12]): 80 mg/kg/day; Active dose range (Mus musculus [18]): 20 mg/kg/day; Weight change (Mus musculus [14]): -1.95 g mouse-1 on day 8
